Laboratory results: ChEMBL document CHEMBL3102806, “1,2,4-Triazole/oxime hybrids as new strategy for nitric oxide donors: Synthesis, anti-inflammatory, ulceroginicity and antiproliferative activities” (Eur J Med Chem, 2014)

Experiments:
T47D = test: Growth inhibition of human T47D cells assessed as cell growth at 10^-5 M after 48 hrs by sulforhodamine B assay relative to control; assay type: functional; conditions: read-out: Activity
Procedure, shortened: (§1)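 NCI primary screen across about 60 human tumour cell lines. Single dose of 10^-5 M, cultures incubated 48 h, end point by sulforhodamine B protein staining read spectrophotometrically. Results are given as percent growth of treated cells relative to untreated control cells.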

BT-549 = test: Growth inhibition of human BT549 cells assessed as cell growth at 10^-5 M after 48 hrs by sulforhodamine B assay relative to control; assay type: functional; conditions: BT-549, 48 h, read-out: Activity
Procedure, shortened: (§2)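 NCI ~60 human tumour cell line screen. Single concentration of 10^-5 M added to cultures for 48 h. End point by sulforhodamine B protein staining read spectrophotometrically. Percent growth relative to untreated control cells.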

[1] = Growth inhibition of human Hs 578T cells assessed as cell growth at 10^-5 M after 48 hrs by sulforhodamine B assay relative to control; assay type: functional; conditions: read-out: Activity; procedure, shortened: as §2
TK-10 = test: Growth inhibition of human TK10 cells assessed as cell growth at 10^-5 M after 48 hrs by sulforhodamine B assay relative to control; assay type: functional; conditions: TK-10, 48 h, read-out: Activity; procedure, shortened: as §1
SN12C = test: Growth inhibition of human SN12C cells assessed as cell growth at 10^-5 M after 48 hrs by sulforhodamine B assay relative to control; assay type: functional; conditions: read-out: Activity; procedure, shortened: as §1
[2] = Growth inhibition of human RXF393 cells assessed as cell growth at 10^-5 M after 48 hrs by sulforhodamine B assay relative to control; assay type: functional; conditions: RXF 393, 48 h, read-out: Activity
Procedure, shortened: (§3)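 NCI primary screen, one-dose format across about 60 human tumour cell lines. Single addition at 10^-5 M with 48 h incubation; SRB protein-binding dye end point read spectrophotometrically. Reported as percent growth of treated cells versus untreated controls.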

[3] = Growth inhibition of human OVCAR4 cells assessed as cell growth at 10^-5 M after 48 hrs by sulforhodamine B assay relative to control; assay type: functional; conditions: OVCAR-4, 48 h, read-out: Activity; procedure, shortened: as §3
UACC-62 = test: Growth inhibition of human UACC62 cells assessed as cell growth at 10^-5 M after 48 hrs by sulforhodamine B assay relative to control; assay type: functional; conditions: UACC-62, 48 h, read-out: Activity; procedure, shortened: as §1
[4] = Growth inhibition of human UACC257 cells assessed as cell growth at 10^-5 M after 48 hrs by sulforhodamine B assay relative to control; assay type: functional; conditions: UACC-257, 48 h, read-out: Activity; procedure, shortened: as §1
SK-MEL-28 = test: Growth inhibition of human SK-MEL-28 cells assessed as cell growth at 10^-5 M after 48 hrs by sulforhodamine B assay relative to control; assay type: functional; conditions: SK-MEL-28, 48 h, read-out: Activity; procedure, shortened: as §1
SNB-75 = test: Growth inhibition of human SNB75 cells assessed as cell growth at 10^-5 M after 48 hrs by sulforhodamine B assay relative to control; assay type: functional; conditions: SNB-75, 48 h, read-out: Activity; procedure, shortened: as §1
[5] = Growth inhibition of human SF539 cells assessed as cell growth at 10^-5 M after 48 hrs by sulforhodamine B assay relative to control; assay type: functional; conditions: SF-539, 48 h, read-out: Activity; procedure, shortened: as §3
HCT-15 = test: Growth inhibition of human HCT15 cells assessed as cell growth at 10^-5 M after 48 hrs by sulforhodamine B assay relative to control; assay type: functional; conditions: HCT-15, 48 h, read-out: Activity; procedure, shortened: as §2
HCT-116 = test: Growth inhibition of human HCT116 cells assessed as cell growth at 10^-5 M after 48 hrs by sulforhodamine B assay relative to control; assay type: functional; conditions: HCT-116, 48 h, read-out: Activity; procedure, shortened: as §2
NCI-H460 = test: Growth inhibition of human NCI-H460 cells assessed as cell growth at 10^-5 M after 48 hrs by sulforhodamine B assay relative to control; assay type: functional; conditions: NCI-H460, 48 h, read-out: Activity; procedure, shortened: as §3
[6] = Induction of nitric oxide release in phosphate buffer at 10^-4 M at pH 7.4 after 4 hrs by Griess colorimetric method in presence of N-acetylcysteine; assay type: physicochemical; conditions: pH 7.4, 4 h, 100 µM
Procedure, shortened: (§4)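 Final drug concentration 10^-4 M, added from DMF into 1:1 50 mM phosphate buffer (pH 7.4)/MeOH containing 5 × 10^-4 M N-acetylcysteine, at 37 °C. Nitrite read with Griess reagent after 10 min at room temperature, absorbance at 546 nm. Calibration with sodium nitrite standards (10–80 nmol/ml). Reported as mol NO per mol, n = 4 reaction mixtures.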

[7] = Induction of nitric oxide release in phosphate buffer at 10^-4 M at pH 7.4 after 5 hrs by Griess colorimetric method in presence of N-acetylcysteine; assay type: physicochemical; conditions: pH 7.4, 5 h, 100 µM; procedure, shortened: as §4
[8] = Induction of nitric oxide release in phosphate buffer at 10^-4 M at pH 7.4 after 6 hrs by Griess colorimetric method in presence of N-acetylcysteine; assay type: physicochemical; conditions: pH 7.4, 6 h, 100 µM; procedure, shortened: as §4
[9] = Induction of nitric oxide release in HCl buffer at 10^-4 M at pH 1 after 1 hr by Griess colorimetric method in presence of N-acetylcysteine; assay type: physicochemical; conditions: pH 1, 1 h, 100 µM
Procedure, shortened: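 Same Griess nitrite procedure at 10^-4 M final drug with N-acetylcysteine at 37 °C, but with 0.1 N HCl (pH 1) in place of the pH 7.4 phosphate buffer. Absorbance at 546 nm against a sodium nitrite calibration curve.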

Rattus norvegicus = test: Antiinflammatory activity in albino rat assessed as inhibition of carrageenan-induced paw edema at 0.28 mmol/kg, po administered 30 mins prior to carrageenan-challenge measured after 1 hr relative to control; assay type: functional
Procedure, shortened: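 Male albino rats in groups of four were fasted 24 h with water allowed. Dosing was oral at 0.28 mmol/kg, suspended in 0.5% w/v CMC; controls got CMC alone. After 30 min, 0.1 ml of 1% carrageenan in saline went subplantar into the right hind paw and saline into the left. Paw thickness was read by caliper before and at 1–5 h. % inhibition = [(VR−VL)control−(VR−VL)treated]/(VR−VL)control ×100. Mean ± SEM, n = 4, one-way ANOVA vs control.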

MOLT-4 = test: Growth inhibition of human MOLT4 cells assessed as cell growth at 10^-5 M after 48 hrs by sulforhodamine B assay relative to control; assay type: functional; conditions: MOLT-4, 48 h, read-out: Activity; procedure, shortened: as §3
HOP-62 = test: Growth inhibition of human HOP62 cells assessed as cell growth at 10^-5 M after 48 hrs by sulforhodamine B assay relative to control; assay type: functional; conditions: HOP-62, 48 h, read-out: Activity; procedure, shortened: as §2
[10] = Growth inhibition of human HOP92 cells assessed as cell growth at 10^-5 M after 48 hrs by sulforhodamine B assay relative to control; assay type: functional; conditions: HOP-92, 48 h, read-out: Activity; procedure, shortened: as §2
NCI-H226 = test: Growth inhibition of human NCI-H226 cells assessed as cell growth at 10^-5 M after 48 hrs by sulforhodamine B assay relative to control; assay type: functional; conditions: NCI-H226, 48 h, read-out: Activity; procedure, shortened: as §3
NCI-H23 = test: Growth inhibition of human NCI-H23 cells assessed as cell growth at 10^-5 M after 48 hrs by sulforhodamine B assay relative to control; assay type: functional; conditions: NCI-H23, 48 h, read-out: Activity; procedure, shortened: as §3

Row | Structure (SMILES) | growth at 10 µM (T47D) [%] | growth at 10 µM (BT-549) [%] | growth at 10 µM [1] [%] | growth at 10 µM (TK-10) [%] | growth at 10 µM (SN12C) [%] | growth at 10 µM [2] [%] | growth at 10 µM [3] [%] | growth at 10 µM (UACC-62) [%] | growth at 10 µM [4] [%] | growth at 10 µM (SK-MEL-28) [%] | growth at 10 µM (SNB-75) [%] | growth at 10 µM [5] [%] | growth at 10 µM (HCT-15) [%] | growth at 10 µM (HCT-116) [%] | growth at 10 µM (NCI-H460) [%] | Activity [6] [mol/mol] | Activity [7] [mol/mol] | Activity [8] [mol/mol] | Activity [9] | inhibition in vivo at 280 µmol/kg (Rattus norvegicus) [%] | also measured
1 | C/C(=N\O)c1ccc(NC(=O)CSc2nnc(-c3ccccc3)n2-c2ccccc2)cc1 | 92 | 75.3 | 79.6 | 73.7 | 76.2 | 72.5 | 86.2 | 76.7 | 81.8 | 48.6 | 59.2 | 97.2 | 84 | 97.5 | -34.7 | 0.23 | 0.14 | 0.16 | Not Active | 50 | growth at 10 µM (MOLT-4): 95.2%; growth at 10 µM (HOP-62): 64.7%; growth at 10 µM [10]: 30.1%; growth at 10 µM (NCI-H226): 72.4%; growth at 10 µM (NCI-H23): 76.6%
2 | COc1ccc(-c2nnc(SCC(=O)Nc3ccc(/C(C)=N/O)cc3)n2-c2ccccc2)cc1OC | 68 | 65.2 | 42.8 | 41.1 | 71.8 | 32.4 | 103 | 82.8 | 91.8 | 87.3 | -16.5 | 43 | 98.6 | 69.2 | 102 | 0.39 | 0.35 | 0.31 | Not Active | 57 | growth at 10 µM (MOLT-4): 91.7%; growth at 10 µM (HOP-62): -26.4%; growth at 10 µM [10]: -8.56%; growth at 10 µM (NCI-H226): 81.9%; growth at 10 µM (NCI-H23): 68.8%
